Laboratory results as given in PubChem BioAssay AID623894 (Johns Hopkins Ion Channel Center, 2012).
Several values for one entry are separate records, joined by “and”; a condition that tells them apart may be missing. Identical values can stand only once. Activity calls are given as the source filed them.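 The calls were made as follows: active = peak inhibition above 30% of the KCNK3 potassium channel at some dose, plus a fitted dose response curve; inactive = no inhibition at any dose, or no fitted curve.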

Target: Potassium channel subfamily K member 3 (Rattus norvegicus) (UniProt O54912)
Sequence (O54912 whole entry, looked up): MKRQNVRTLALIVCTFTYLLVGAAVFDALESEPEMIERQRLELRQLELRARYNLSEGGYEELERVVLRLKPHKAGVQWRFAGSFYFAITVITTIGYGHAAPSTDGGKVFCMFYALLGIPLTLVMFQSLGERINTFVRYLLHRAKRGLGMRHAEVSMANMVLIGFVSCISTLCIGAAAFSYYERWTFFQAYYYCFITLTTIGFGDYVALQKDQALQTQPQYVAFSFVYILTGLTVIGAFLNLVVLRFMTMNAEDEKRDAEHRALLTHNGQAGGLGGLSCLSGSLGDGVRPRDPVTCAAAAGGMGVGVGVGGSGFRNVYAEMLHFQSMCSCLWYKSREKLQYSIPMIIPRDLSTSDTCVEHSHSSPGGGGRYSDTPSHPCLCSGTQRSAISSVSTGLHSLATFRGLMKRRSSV
Assay: rat KCNK3 off-target channel block – cell-based, FluxOR thallium flux, CRC set 3, selectivity assay for KCNK9 inhibitor project, SAR follow-up (AID 623894)
Conditions: KCNK3-expressing cell line, FluxOR thallium flux fluorescence; for flux ratio, lower = inhibition: at 30 µM (top of the series)
Summary of the method: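 Assay system: CHO cells expressing tetracycline-induced rat KCNK3 potassium channel; replicates: duplicates or more; times: 90 min dye, 20 min compound, room temperature; signal: kinetic thallium-flux fluorescence with FluxOR dye, 110 s post-stimulus; reagent: K2SO4 plus Tl2SO4 stimulus buffer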

| Compound | flux ratio, lower = inhibition | IC50 |
| --- | --- | --- |
| COc1cccc(-c2nnc(SSc3nnc(-c4cccc(OC)c4)n3C(C)C3CC4CCC3C4)n2C(C)C2CC3CCC2C3)c1 (configuration not stated) | – | 1740 nM |
| C[C@H]([C@@H]1CC2CC[C@H]1C2)n1c(-c2ccco2)n[nH]c1=S | – | 159 nM |
| COc1ccc(CC(=O)NCc2ccccc2-c2ccccc2C(=O)NCc2ccc(F)cc2F)cc1 | – | 201 nM |
| CC(C1CC2CCC1C2)n1c(SCCN2CCOCC2)nnc1-c1ccco1 (configuration not stated) | inactive | – |
| C[C@H]([C@@H]1CC2CC[C@H]1C2)n1c(-c2ccccc2F)n[nH]c1=S | – | 121 nM |
| C[C@@H]([C@@H]1CC2CC[C@H]1C2)n1c(-c2ccco2)n[nH]c1=S | – | 818 nM and 6590 nM |
| CC(C1CCN(C)CC1)n1c(-c2ccco2)n[nH]c1=S (configuration not stated) | inactive | – |
| COc1ccc(NC(=O)CSc2nnc(-c3ccco3)n2C(C)C2CC3CCC2C3)cc1OC (configuration not stated) | – | 30300 nM |
| COc1cccc(CCSc2nnc(-c3ccco3)n2C(C)C2CC3CCC2C3)c1 (configuration not stated) | – | 893 nM |
| CC([C@@H]1CC2CC[C@H]1C2)n1c(-c2ccsc2)n[nH]c1=S (some centres not stated) | – | 1170 nM |
| C[C@H](C1CCCCC1)n1c(-c2ccsc2)n[nH]c1=S | – | 6030 nM |
| COc1ccc(CSc2nnc(-c3ccco3)n2C(C)C2CC3CCC2C3)cc1OC (configuration not stated) | – | 2190 nM |
| C[C@H](C1CCCCC1)n1c(-c2ccccc2F)n[nH]c1=S | – | 5880 nM |
| CC(C1CC2CCC1C2)n1c(SCC(=O)N2CCN(C)CC2)nnc1-c1ccco1 (configuration not stated) | – | 24800 nM |
| CC(C1C[C@H]2CCC1C2)n1c(-c2ccsc2)n[nH]c1=S (some centres not stated) | – | 10700 nM |

Second part, the compound after the results:

| flux ratio, lower = inhibition | IC50 | Compound |
| --- | --- | --- |
| inactive | – | CC(C1CC2CCC1C2)n1c(N)nnc1-c1ccco1 (configuration not stated) |
| – | 1100 nM | COc1cccc(-c2n[nH]c(=S)n2[C@H](C)[C@@H]2CC3CC[C@H]2C3)c1 |
| – | 322 nM | COc1ccc(C(=O)CCSc2nnc(-c3ccco3)n2C(C)C2CC3CCC2C3)cc1OC (configuration not stated) |
| – | 1660 nM | CC(C1CC2CCC1C2)n1c(SCCc2cccc(O)c2)nnc1-c1ccco1 (configuration not stated) |
| – | 1860 nM | CC(C1CC2CCC1C2)n1c(SCCc2ccccn2)nnc1-c1ccco1 (configuration not stated) |
| – | 4720 nM | CC(C1CC2CCC1C2)n1c(-c2ccco2)nn(CCc2ccncc2)c1=S (configuration not stated) |
| – | 12400 nM | COc1cccc(-c2n[nH]c(=S)n2[C@H](C)C2CCCCC2)c1 |
